Screening results: PubChem BioAssay, Johns Hopkins Ion Channel Center
KCNK3 block: human KCNK3 channel inhibition, primary screen; O14649; CHO-KCNK3 thallium flux, FluxOR fluorescence; hits give low values; B-score at 10 µM; 0.84% of 340,000 active; AID 602410;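 active = B-score under library mean minus 4 SD, starting fluorescence ratio at most library mean plus 5 SD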;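 also: more negative B-score means stronger inhibition of thallium flux through KCNK3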
hERG rescue: shields human hERG channel from block by proarrhythmic agents; activation (rescue from dofetilide block), less the hit threshold, % at 10 µM; Q12809; 0.51% of 310,000 active; CHO-hERG, FluxOR thallium flux, dofetilide IC70 present; AID 1511;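 active = activation above the mean of controls blocked by dofetilide plus 5 SD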;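 also: thallium influx through hERG after potassium depolarization seen as dye fluorescence rise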
KCNQ1 inh: human KCNQ1 channel inhibition. CHO-K1 KCNQ1, FluxOR thallium flux fluorescence; hits give high values. B-score at 10 µM. 1.3% of 310,000 active. AID 2642;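 active = compounds whose thallium flux B-score, printed positive for inhibition, exceeds three library SD while starting fluorescence stays within three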;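 also: channel opened by potassium depolarization with thallium stimulus after 20 min compound exposure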
Target sequence (P51787 whole entry, looked up): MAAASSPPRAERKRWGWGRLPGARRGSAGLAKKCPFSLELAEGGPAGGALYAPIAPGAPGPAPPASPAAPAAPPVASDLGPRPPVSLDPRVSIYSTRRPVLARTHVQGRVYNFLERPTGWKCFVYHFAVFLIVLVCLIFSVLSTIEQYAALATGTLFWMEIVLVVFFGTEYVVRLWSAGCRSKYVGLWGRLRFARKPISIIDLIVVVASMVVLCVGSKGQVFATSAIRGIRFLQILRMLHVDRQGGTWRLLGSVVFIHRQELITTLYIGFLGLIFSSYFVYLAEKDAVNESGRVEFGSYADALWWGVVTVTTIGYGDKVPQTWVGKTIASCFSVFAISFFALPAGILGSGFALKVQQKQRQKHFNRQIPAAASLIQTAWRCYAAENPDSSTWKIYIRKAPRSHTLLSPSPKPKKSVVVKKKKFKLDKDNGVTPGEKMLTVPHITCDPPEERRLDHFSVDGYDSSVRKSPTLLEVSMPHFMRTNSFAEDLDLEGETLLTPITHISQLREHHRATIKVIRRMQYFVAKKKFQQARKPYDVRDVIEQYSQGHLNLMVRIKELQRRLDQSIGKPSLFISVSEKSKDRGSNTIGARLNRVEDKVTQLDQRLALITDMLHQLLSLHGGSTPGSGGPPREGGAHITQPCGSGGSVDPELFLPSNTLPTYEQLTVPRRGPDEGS
KCNQ1 act: human KCNQ1 channel potentiation or activation; P51787; CHO-K1 KCNQ1, thallium flux FluxOR fluorescence; hits give high values; B-score at 10 µM; 0.35% of 310,000 active;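 active = fluorescence ratio B-score, a plate-corrected score, at least three library SD, with initial intensity B-score within 5 SD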
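Assay system: CHO-K1 cells stably expressing KCNQ1; Medium: assay buffer with matched DMSO; Also added: K+/Tl+ depolarizing stimulus; Dosing: single dose; Timing: dye 90 min, compound 20 min, room temperature; Measured by: kinetic FluxOR thallium fluorescence, 10-s 1-Hz baseline, 110-s post-stimulus read; Read-out: peak-minus-minimum fluorescence over initial fluorescence, negative-control normalized, B-scored.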
KCNK9 block: human KCNK9 channel inhibition; 1.2% of 310,000 active; B-score at 10 µM; HEK293 KCNK9, FluxOR thallium flux fluorescence; hits give low values;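 active = ratio B-score over 3 SD below the library mean, with starting fluorescence within 5 SD of its mean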;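 also: negative B-score means less thallium flux so channel inhibition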
KCNK9 block conf: human KCNK9 inhibitor confirmation; 43% of 4,900 active; shares compounds with KCNK9 block; HEK293 KCNK9 cells, FluxOR thallium flux fluorescence; inhibition, % at 10 µM;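 active = thallium signal inhibited by more than 5 SD of the compound-free buffer control wells, on both duplicate plates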;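 also: 0% = assay buffer control wells without compound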
Kir21 sel: selectivity of KCNK9 modulators against mouse Kir2.1. shares compounds with KCNK9 block. Kir2.1 cells, FluxOR thallium flux fluorescence. inhibition, % at 10 µM. 4% of 4,900 active. AID 492993;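 active = thallium signal drop more than 5 SD beyond the mean of the no-compound control wells, seen in both duplicate plates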;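 also: signal is fluorescence rise after thallium addition divided by baseline fluorescence; plate controls were assay buffer only for no effect and full block by chlorpromazine control for full effect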
HEK293 Tl ctr: non-induced cell nonspecific activity of KCNK9 modulators; shares compounds with KCNK9 block; non-induced KCNK9-HEK293, FluxOR thallium flux; inhibition, % at 10 µM; 40% of 4,900 active;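 active = thallium signal drop beyond 5 SD of the untreated control mean, on both duplicate plates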;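 also: plate controls were buffer only IC0 wells for no effect and SID17386958 at its maximal inhibitory level for full effect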
* marks the source's active call; other numbers are inactive results; i = inactive; / = no result shown. The list is not random: actives were taken first. Their share in the collection is about 3.1%.

SMILES	KCNK3 block	hERG rescue	KCNQ1 inh	KCNQ1 act	KCNK9 block	KCNK9 block conf	Kir21 sel	HEK293 Tl ctr
C#CCn1c(S(=O)(=O)Cc2ccc(C)cc2)nc(-c2ccccc2)c1-c1ccccc1	i	-14.3	i	i	-11.6*	59.0%*	i	35.5%*
COc1ccc(C(=O)CC(=O)C(=O)Nc2cccc(F)c2)cc1	i	-0.3	i	i	i	/	/	/
Cc1sc2cc3c(c(C(=O)c4ccccc4)[n+]2c1C)-c1cccc2cccc-3c12	/	-45.8	i	i	-10.4*	41.0%*	64.0%*	34.0%*
NS(=O)(=O)c1ccc(CNC(=O)c2ccc(NS(=O)(=O)c3ccc4[nH]c(=O)[nH]c4c3)cc2)cc1	i	-9.0	i	i	i	/	/	/
O=C(OCc1nnc(-c2ccc(Cl)cc2)o1)c1ccc(O)cc1	i	-8.0	i	i	i	/	/	/
O=C(Nc1ccc(N2CCOCC2)cc1)c1ccc2nc(-c3ccco3)c(-c3ccco3)nc2c1	i	0.1	i	i	i	/	/	/
OCCNCc1c(OCc2ccc(Cl)cc2)ccc2ccccc12	i	-17.6	i	i	-19*	76.5%*	41.5%*	31.0%*
CC(C)CSC1=NSC2=NC(=O)/C(=C\c3ccccc3)C(=N)N12	i	21.9*	i	20*	i	i	i	i
Cc1cccc(N2CCN(C(=O)c3c(C)nn(Cc4ccccc4Cl)c3C)CC2)c1C	i	-10.6	i	i	i	i	i	i
O=C(NCC1CCCO1)C1CC(=O)N(c2ccccc2)C1 (centres undefined)	i	-15.0	i	i	i	/	/	/
CCOC(=O)c1c(-c2cccc([N+](=O)[O-])c2)csc1NC(=O)C1CC1	i	-8.4	i	i	-8.32*	23.5%*	i	24.5%*
COc1ccc(C(=O)C2CCCN(C(=O)c3ccc(CSC)o3)C2)cc1F (centres undefined)	i	-18.8	i	i	i	i	i	i
Cc1cccc(N(C)S(=O)(=O)c2ccc3c(c2)C(C)(C)C(=O)N3C)c1	i	-8.6	i	i	i	/	/	/
CC1CN(S(=O)(=O)c2ccc(C(=O)Nc3nnc(-c4ccccn4)o3)cc2)CC(C)O1 (centres undefined)	i	-8.0	i	i	i	/	/	/
Cc1ccc(N(Cc2ccc([N+](=O)[O-])cc2)C(=O)c2ccco2)cc1C	i	-11.9	i	i	-13.5*	55.5%*	i	41.5%*
CC1CCN(CC(=O)Nc2ccc(S(=O)(=O)N3C(C)CCCC3C)cc2)CC1 (centres undefined)	i	-6.3	i	i	i	/	/	/
CS(=O)(=O)N(CC(=O)O)Cc1cccc(CN(CC(=O)O)S(C)(=O)=O)c1	i	-7.0	i	i	i	/	/	/
CC(/C=C1\SC(=S)N(NS(=O)(=O)c2ccc(C)cc2)C1=O)=C\c1ccccc1	i	2.1	i	39*	i	i	i	i
COc1ccccc1OCCOCCOc1ccccc1Cl	i	-2.0	i	i	i	i	i	i
CCOC(=O)c1c(-c2cccc([N+](=O)[O-])c2)csc1NC(=O)C1CCCCC1	i	-2.7	i	i	i	/	/	/
C=CCSc1nc2c(c(=N)n1CC=C)C1CCCC1S2 (centres undefined)	i	-7.6	i	i	-17.8*	i	i	36.0%*
N/C(Cc1ccc([N+](=O)[O-])cc1)=N\OC(=O)COc1ccccc1Cl	i	-12.1	i	i	i	/	/	/
Fc1c(F)c(F)c(SCn2cc(Br)cn2)c(F)c1F	i	/	/	/	/	/	/	/
COc1cc(/C=C2\SC(=Nc3ccccc3)N(CCc3c[nH]c4ccccc34)C2=O)ccc1OC(C)C(=O)O (centres undefined)	i	-10.9	i	i	i	/	/	/
CCCCOc1ccc(C2OC34CCCCC3C(C#N)(C#N)C2(C#N)C(=N)O4)cc1 (centres undefined)	i	-15.0	i	i	i	/	/	/
CCOC(=O)C1=C(C)NC2=C(C(=O)c3ccccc32)C1c1ccc(O)cc1 (centres undefined)	i	-2.3	i	i	i	/	/	/
CC(C)c1ccccc1-n1c(SCc2cc(=O)oc3ccc4ccccc4c23)nnc1-c1cccnc1	i	-17.0	i	i	-11.2*	49.5%*	i	i
